Assay results from article PMC6771164 (Hepatology Communications, 2019).

What was measured:
[1] = tested on: woodchuck hepatitis virus (WHV); assay: Efficacy study in WHV-positive woodchucks; format: in vivo
Outline: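 Adult chronically WHV-infected woodchucks of both sexes (serum WHV DNA, WHsAg and WHeAg positive; anti-WHs and anti-WHe negative) stratified into four groups, n = 5. Daily oral nucleoside analogue (0.1 mg/kg/day) or PBS vehicle in diet for 4 weeks. Then 12 weeks adding weekly oral TLR7 agonist (5.0–30.0 mg/kg/week) or carboxymethyl cellulose/tween-80 vehicle. Then 4 weeks daily drug only, followed to week 36. Serum WHsAg and anti-WHs by enzyme immunoassay. WHeAg and anti-WHe by cross-reactive ELISA OD.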

serum IP-10, IL-6, TNF-α = assay: Mouse PD study: serum cytokines after single oral dose; format: in vivo, C57BL/6 mice; conditions: serum at 3 hours
Outline: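 Female C57BL/6 mice, 7-8 weeks old, given a single oral dose of test compound at 0.3, 3, 30 or 300 mg/kg. Bled at 3 hours. Serum IP-10, IL-6 and TNF-α quantified as pg/mL, reported as mean ± SD.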

[2] = mice; cited from earlier work
[3] = cited from earlier work
[4] = cited from earlier work; remark: listed apart in the source
OAS1 transcript in blood = conditions: woodchuck model; cited from earlier work

Row | Structure (SMILES) | woodchucks with recrudescence of WHV replication after drug withdrawal ([1]; Group 1) | animals with undetectable serum WHeAg during the study ([1]; Group 1, n = 5) | animals with undetectable serum WHsAg during the study ([1]; Group 1, n = 5) | elicitation of anti-WHs antibodies ([1]; monotherapy (Groups 1 and 2)) | serum IL-6 level relative to APR002 (serum IP-10, IL-6, TNF-α; high oral doses) [fold] | serum TNF-α level relative to APR002 (serum IP-10, IL-6, TNF-α; high oral doses) [fold] | slope of serum IP-10 dose response (serum IP-10, IL-6, TNF-α; single oral dose 0.3-300 mg/kg) | volume of distribution [2] | clearance in mouse liver microsomes [3] | clearance in human liver microsomes [4] | fold change in blood OAS1 (OAS1 transcript in blood) [fold]
1 | C=C1[C@H](CO)[C@@H](O)C[C@@H]1n1cnc2c(=O)[nH]c(N)nc21 [ETV, entecavir] | all five | five | four | did not occur in any animal | – | – | – | – | – | – | –
2 | CCCCOc1nc(N)c2c(n1)N(Cc1cccc(CN3CCCC3)c1)CC(=O)N2 [GS-9620] | – | – | – | – | > 6 | > 4 | 2.8 | high volume of distribution | fast clearance | fast clearance | 5
